# A selection: hits, their analogues and other compounds. The true share with any hit is near 3.7%.
# hERG protect: shields human hERG channel from block by proarrhythmic agents. Q12809. CHO-hERG, FluxOR thallium flux, dofetilide IC70 present. activation (rescue from dofetilide block), less the hit threshold, % at 10 µM. hit rate 0.51% among 310,000. AID 1511;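 active = activation above the mean of controls blocked by dofetilide plus 5 SD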;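 also: thallium influx through hERG after potassium depolarization seen as dye fluorescence rise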
# KCNK9 block: blocks the human KCNK9 two-pore domain potassium channel; HEK293 KCNK9, FluxOR thallium flux fluorescence; hits give low values; hit rate 1.2% among 310,000; AID 488922; B-score at 10 µM;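 active = ratio B-score over 3 SD below the library mean, with starting fluorescence within 5 SD of its mean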;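 also: negative B-score means less thallium flux so channel inhibition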
# KCNK3 block: human KCNK3 channel inhibition, primary screen | B-score at 10 µM | CHO-KCNK3 thallium flux, FluxOR fluorescence; hits give low values | hit rate 0.84% among 340,000 | O14649 | AID 602410;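 active = B-score under library mean minus 4 SD, starting fluorescence ratio at most library mean plus 5 SD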;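 also: more negative B-score means stronger inhibition of thallium flux through KCNK3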
# KCNQ1 act: potentiators or activators of human KCNQ1 potassium channel. P51787. CHO-K1 KCNQ1, thallium flux FluxOR fluorescence; hits give high values. B-score at 10 µM. hit rate 0.35% among 310,000. AID 2648;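 active = fluorescence ratio B-score, a plate-corrected score, at least three library SD, with initial intensity B-score within 5 SD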
# Target sequence (P51787 whole entry, looked up): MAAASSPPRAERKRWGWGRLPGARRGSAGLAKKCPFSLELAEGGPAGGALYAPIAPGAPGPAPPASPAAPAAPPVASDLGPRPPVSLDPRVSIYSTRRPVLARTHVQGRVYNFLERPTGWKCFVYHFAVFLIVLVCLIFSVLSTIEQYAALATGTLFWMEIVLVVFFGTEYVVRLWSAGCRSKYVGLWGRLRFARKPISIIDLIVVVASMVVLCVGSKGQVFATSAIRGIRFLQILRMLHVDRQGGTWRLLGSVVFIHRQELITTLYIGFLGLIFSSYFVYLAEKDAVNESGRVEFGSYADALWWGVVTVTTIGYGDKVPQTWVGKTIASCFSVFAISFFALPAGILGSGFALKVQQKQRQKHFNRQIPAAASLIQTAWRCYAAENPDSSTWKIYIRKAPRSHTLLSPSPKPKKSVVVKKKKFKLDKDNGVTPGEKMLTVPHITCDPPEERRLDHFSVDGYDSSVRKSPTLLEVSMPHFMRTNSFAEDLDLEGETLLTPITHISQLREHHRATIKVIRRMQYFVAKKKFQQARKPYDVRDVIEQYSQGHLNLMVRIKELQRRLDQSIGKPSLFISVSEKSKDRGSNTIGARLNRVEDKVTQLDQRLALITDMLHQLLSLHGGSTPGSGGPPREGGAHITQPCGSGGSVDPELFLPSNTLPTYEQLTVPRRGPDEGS
#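 Assay system: CHO-K1 cells stably expressing KCNQ1. Medium: assay buffer for compound exposure, DMSO matched across wells. Timing: 37 °C overnight plating, 90-min dark dye load, 20-min compound pretreatment. Signal: kinetic FluxOR fluorescence, 10 s baseline plus 110 s post-stimulus.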
# Kir21 block: blocks the mouse Kir2.1 inward-rectifier potassium channel. P35561. HEK293-Kir2.1, FluxOR thallium flux fluorescence; hits give low values. B-score at 10 µM. hit rate 0.85% among 310,000. AID 1672;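 active = fluorescence ratio B-score at or below minus 3 SD of library scores, with starting-brightness B-score within 2 SD, cut at about -4.2 in these data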;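 also: channel flux triggered by added potassium and thallium sulfate stimulus; B-score of peak minus minimum fluorescence over baseline after thallium stimulus; more negative B-score means stronger Kir2.1 block with less thallium influx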
# KCNQ1 inh: human KCNQ1 channel inhibition. P51787. CHO-K1 KCNQ1, FluxOR thallium flux fluorescence; hits give high values. B-score at 10 µM. hit rate 1.3% among 310,000;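 active = compounds whose thallium flux B-score, printed positive for inhibition, exceeds three library SD while starting fluorescence stays within three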;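 also: channel opened by potassium depolarization with thallium stimulus after 20 min compound exposure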
# KCNK9 inh conf: human KCNK9 inhibitor confirmation. inhibition, % at 10 µM. AID 492992. HEK293 KCNK9 cells, FluxOR thallium flux fluorescence. shares compounds with KCNK9 block. hit rate 43% among 4,900;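 active = thallium signal inhibited by more than 5 SD of the compound-free buffer control wells, on both duplicate plates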;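 also: 0% = assay buffer control wells without compound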
# Kir2-1 spec: tests whether KCNK9 modulators also affect mouse Kir2.1; shares compounds with KCNK9 block; Kir2.1 cells, FluxOR thallium flux fluorescence; inhibition, % at 10 µM; hit rate 4% among 4,900; AID 492993;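 active = thallium signal drop more than 5 SD beyond the mean of the no-compound control wells, seen in both duplicate plates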;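 also: signal is fluorescence rise after thallium addition divided by baseline fluorescence; plate controls were assay buffer only for no effect and full block by chlorpromazine control for full effect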
# KCNK9 uninduced: second check of KCNK9 modulator effects in non-induced HEK293 cells. hit rate 40% among 4,900. shares compounds with KCNK9 block. inhibition, % at 10 µM. FluxOR thallium flux. AID 492997;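 active = thallium signal drop beyond 5 SD of the untreated control mean, on both duplicate plates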;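 also: plate controls were buffer only IC0 wells for no effect and SID17386958 at its maximal inhibitory level for full effect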
# The depositor's hits bear a star; i = inactive; / = not tested or not shown.
SMILES,hERG protect,KCNK9 block,KCNK3 block,KCNQ1 act,Kir21 block,KCNQ1 inh,KCNK9 inh conf,Kir2-1 spec,KCNK9 uninduced
O=C(N1CCCCC1)N1CCN(S(=O)(=O)c2ccccc2)CC1,-5,i,i,i,0.79,i,/,/,/
COCC(C)NC(C(=O)Nc1ccc(Cl)c([N+](=O)[O-])c1)c1ccccc1 (centres undefined),-10,i,i,i,-3.7,i,/,/,/
O=C(Nc1ccccc1)c1nc[nH]c1C(=O)N1CCN(c2ccccc2)CC1,/,/,i,/,/,/,/,/,/
CSc1nc(C(=O)N2CCCC(C(=O)c3ccc(Cl)cc3)C2)cs1 (centres undefined),-15,i,i,i,-3.4,i,i,i,i
Cc1coc2cc3oc(=O)c(CCC(=O)N4C[C@H]5C[C@@H](C4)c4cccc(=O)n4C5)c(C)c3cc12,-6,i,i,i,-1.5,i,/,/,/
COCc1c(C(=O)OCC(=O)c2c(N)n(CC(C)C)c(=O)n(C)c2=O)oc2ccccc12,-5,i,i,i,0.02,i,/,/,/
Cc1cnc(NC(=O)C2CC=CCC2)s1 (centres undefined),-3,i,i,i,-0.03,i,/,/,/
Cc1ccc(CSCCNC(=O)CN(c2cc(C)ccc2C)S(C)(=O)=O)cc1,-15,i,i,i,-0.83,i,i,i,i
CCC(=O)N1c2ccc(S(=O)(=O)N3CCOCC3)cc2CC1C (centres undefined),-11,i,i,i,-1.5,i,/,/,/
O=C(/C=C/c1ccccc1)NCCSc1ccc(Cl)cc1,-6,i,i,i,0.12,i,i,i,i
CCOc1ccc(N(CC(=O)Nc2ccccc2C(=O)N2CCCC2)S(C)(=O)=O)cc1,-5,i,i,i,-0.16,i,/,/,/
N#C/C(=C\c1cn[nH]c1-c1ccccc1)C(=O)NC1CCCCCC1,-8,i,i,i,1.1,i,i,i,i
OCCNCc1cc(Br)ccc1OCc1ccccc1,-7,i,i,i,0.02,i,/,/,/
CCOc1ccc(C(=O)Nc2cc(NC(=O)c3ccc(OCC)c(Cl)c3)cc(C(=O)O)c2)cc1Cl,-10,i,i,i,0.28,i,i,i,i
COc1cc(-c2csc(NC3CCCCC3)n2)cc(OC)c1OC,-12,i,i,i,-0.02,i,i,i,i
Cc1ccc(CN2CCSc3sccc3C2=O)cc1,-8,i,i,i,0,i,/,/,/
Cc1ccc(C)c(C(=O)COC(=O)CNS(=O)(=O)c2ccccc2)c1,-16,i,i,i,-1.9,i,/,/,/
C/C(N)=C(/C#N)C(=O)COC(=O)CC1CCCC1,-9,i,i,i,-0.13,i,/,/,/
COc1ccc(-n2c(CCc3ccccc3)nnc2SCC(=O)NCc2ccccc2)cc1,-16,i,i,i,-4.9*,i,i,i,i
CC1SC(c2ccc(F)cc2)NC1=O (centres undefined),-11,i,i,i,1.5,i,/,/,/
CC(C)Cn1c2c(c(O)c(C(=O)Nc3ncccc3O)c1=O)CCCC2,-10,-9.7*,i,i,-1.5,i,55%*,i,40%*
COc1cccc(COCCN2CCN(S(=O)(=O)c3ccc(C)cc3)CCC2=O)c1,-6,i,i,i,-2.1,i,i,i,i
CCn1c(CNC(=O)c2cccc(C)c2)nnc1SCC(=O)N1CCOCC1,-11,i,i,i,-0.03,i,/,/,/
COc1ccc(-n2cc3ccc([N+](=O)[O-])cc3n2)cc1,2,i,i,i,-0.36,i,/,/,/
Nc1cc(S(=O)(=O)N2CCCCC2)ccc1Oc1ccccc1,-22,i,i,i,0.64,i,/,/,/
SMILES,hERG protect,KCNK9 block,KCNK3 block,KCNQ1 act,Kir21 block,KCNQ1 inh,KCNK9 inh conf,Kir2-1 spec,KCNK9 uninduced
Cc1cccc2sc(NNC(=O)c3ccc(S(=O)(=O)N4CC(C)CC(C)C4)cc3)nc12 (centres undefined),-4,i,i,i,1.3,6*,i,i,i
Cc1cc(NC(=O)CSc2nc3cc(Cl)ccc3s2)no1,-2,i,i,i,-0.41,i,/,/,/
O=C(NCCCN1CCOCC1)c1ccc(-c2ccc(Cl)cc2)o1,-20,i,i,i,0.02,i,/,/,/
CC(C)C1COC(c2cccn2Cc2ccccc2Cl)=N1 (centres undefined),-4,i,i,i,0.51,i,i,i,30%*
S=C(c1cn(Cc2ccc(Br)cc2)c2ccccc12)N1CCOCC1,-16,-10*,i,i,-0.4,i,34%*,i,40%*
COc1ccc(S(=O)(=O)Oc2ccc(C(=S)N3CCOCC3)cc2OC)cc1,-8,i,i,i,0.07,i,/,/,/
CCn1cnnc1SCC(=O)c1c(N)n(C2CC2)c(=O)[nH]c1=O,/,/,i,/,/,/,/,/,/
O=C(CN1CCc2cc3c(cc2C1)OCCCO3)Nc1cccc(Br)c1,-11,i,i,i,2.2,i,i,i,i
O=C(c1cccs1)N1CCCC(N2CCN(c3cccc(C(F)(F)F)c3)CC2)C1 (centres undefined),-17,i,i,i,1,i,i,i,i
CC(C)(C)c1ccc(OCCCNCc2ccccc2)cc1,-24,i,i,i,-3.8,i,/,/,/
CCOc1ccc(NC(=O)c2ccccc2OCC(=O)c2ccccc2)cc1,-11,-14*,i,i,-2.6,i,42%*,i,i
O=C(Nc1cccc(-c2cn3ccccc3n2)c1)c1cccs1,-25,-8.5*,i,i,0.74,i,52%*,i,i
CCC1SC2=NC(C)=C(C(=O)OCC(C)C)C(/C=C/c3ccccc3OC)N2C1=O (centres undefined),-15,i,i,i,-2.1,i,32%*,i,47%*
CCN(CC)c1ccc(/C=c2\sc3nnc(-c4ccccc4Cl)n3c2=O)cc1,9.3*,-11*,i,i,0.17,7*,44%*,i,i
Cc1ccc(C(C)C)c(OCc2nn(CC(=O)c3ccc(OC(F)F)cc3)c3[n+]2CCCCC3)c1,-28,-8.4*,i,i,-2.3,9*,51%*,i,i

# Compound activity deposited in PubChem BioAssay by Johns Hopkins Ion Channel Center.
